Laboratory results as given in ChEMBL document CHEMBL4321800, “Synthesis, Identification, and Structure-Activity Relationship Analysis of GATA4 and NKX2-5 Protein-Protein Interaction Modulators” (J Med Chem, 2019).

Key:
Format in all cases: cell-based
[1] = target: T1, GATA4/NKX2-5 (Mus musculus) (UniProt Q08369+P42582); experiment: Enhancement of mouse GATA4/mouse NKX2-5 protein-protein interaction expressed in Chlorocebus aethiops COS1 cells harboring 3xHA reporter gene assessed as transcriptional synergy at 10 uM after 24 hrs by luciferase reporter gene assay relative to control
How it was run: (§1)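 COS-1 cells seeded 14 000/well, grown overnight, then transfected for 6 h in serum- and antibiotic-free medium with pGL3-3xHA reporter (three NKX2-5 sites, 100 ng/well) plus pMT2-GATA4 and pMT2-NKX2-5 (total 50 ng/well), Fugene 6 at 1:3 DNA/reagent. Compound or 0.1% DMSO vehicle for 24 h, then luminescence read. Triplicates, Grubbs outliers removed, expressed as % of control.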

[2] = target: Transcription factor GATA-4 (Mus musculus) (UniProt Q08369); experiment: Enhancement of mouse GATA4 expressed in Chlorocebus aethiops COS1 cells harboring NP-112 reporter gene assessed as BNP promoter-driven transcriptional activity at 10 uM after 24 hrs by luciferase reporter gene assay relative to control
Sequence of Transcription factor GATA-4 (Mus musculus) (Q08369 whole entry): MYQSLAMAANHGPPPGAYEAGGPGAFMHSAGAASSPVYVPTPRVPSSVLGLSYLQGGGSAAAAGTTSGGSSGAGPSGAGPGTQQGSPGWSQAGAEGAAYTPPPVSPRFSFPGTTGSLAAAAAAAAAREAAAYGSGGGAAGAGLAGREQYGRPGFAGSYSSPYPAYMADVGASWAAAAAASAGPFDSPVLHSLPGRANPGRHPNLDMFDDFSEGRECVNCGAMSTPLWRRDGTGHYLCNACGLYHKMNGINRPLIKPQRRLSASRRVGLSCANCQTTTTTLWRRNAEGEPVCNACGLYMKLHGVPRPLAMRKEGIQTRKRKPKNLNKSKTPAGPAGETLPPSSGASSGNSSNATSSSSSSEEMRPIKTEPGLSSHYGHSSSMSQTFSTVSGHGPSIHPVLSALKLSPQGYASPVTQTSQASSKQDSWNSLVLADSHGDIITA
How it was run: (§2)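 GATA reporter assay: COS-1 cells (14 000/well, overnight) transfected 6 h serum/antibiotic-free with NP-112 reporter (tandem GATA sites plus rat BNP minimal promoter, 100 ng/well) and pMT2-GATA4 (25 ng/well), Fugene 6 1:3. Treated 24 h with compound or 0.1% DMSO. Luminescence read; triplicates, Grubbs outliers removed, % of control.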

[3] = target: Homeobox protein Nkx-2.5 (Mus musculus) (UniProt P42582); experiment: Modulation of mouse NKX2-5 expressed in Chlorocebus aethiops COS1 cells harboring 3xHA reporter gene assessed as protein-induced transcriptional activity at 10 uM after 24 hrs by luciferase reporter gene assay relative to control
Sequence of Homeobox protein Nkx-2.5 (Mus musculus) (P42582 whole entry): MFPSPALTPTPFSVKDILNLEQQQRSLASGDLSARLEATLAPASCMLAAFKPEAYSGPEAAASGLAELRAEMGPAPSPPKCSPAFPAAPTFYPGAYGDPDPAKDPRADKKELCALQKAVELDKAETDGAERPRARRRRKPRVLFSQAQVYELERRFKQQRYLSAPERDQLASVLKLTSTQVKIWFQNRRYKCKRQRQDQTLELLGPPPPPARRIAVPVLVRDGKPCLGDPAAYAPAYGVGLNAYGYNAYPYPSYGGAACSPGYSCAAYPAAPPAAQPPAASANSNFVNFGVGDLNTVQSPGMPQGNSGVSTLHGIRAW
How it was run: (§3)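 COS-1 cells seeded 14 000/well and grown overnight. Transfection for 6 h in serum- and antibiotic-free medium with pGL3-3xHA reporter (100 ng/well) and pMT2-NKX2-5 (25 ng/well), Fugene 6 1:3. Compound or 0.1% DMSO vehicle for 24 h, then luciferase luminescence. Triplicate wells with Grubbs outlier removal, % of control.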

[4] = target: T1, GATA4/NKX2-5 (Mus musculus); experiment: Modulation of mouse GATA4/mouse NKX2-5 protein-protein interaction expressed in Chlorocebus aethiops COS1 cells harboring 3xHA reporter gene assessed as transcriptional synergy at 10 uM after 24 hrs by luciferase reporter gene assay relative to control; how it was run: as §1
[5] = target: Transcription factor GATA-4 (Mus musculus) (UniProt Q08369); experiment: Modulation of mouse GATA4 expressed in Chlorocebus aethiops COS1 cells harboring NP-112 reporter gene assessed as BNP promoter-driven transcriptional activity at 10 uM after 24 hrs by luciferase reporter gene assay relative to control; how it was run: as §2
COS-1 [6] = experiment: Induction of necrosis in Chlorocebus aethiops COS1 cells assessed as LDH release at 1 to 30 uM after 24 hrs by LDH assay relative to control; settings: cos-1, 24 h
How it was run: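 COS-1 cells in DMEM with 10% FBS at 37 °C, 5% CO₂, plated 10 000/well and exposed next day to 1–30 μM for 24 h. Medium samples mixed with NAD, iodonitrotetrazolium, lactate and phenazine methosulfate in 0.2 M Tris-HCl pH 8.2, 30 min at room temperature. Stopped with acetic acid, A490 read and normalized to maximal and spontaneous release.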

[7] = target: Homeobox protein Nkx-2.5 (Mus musculus) (UniProt P42582); experiment: Enhancement of mouse NKX2-5 expressed in Chlorocebus aethiops COS1 cells harboring 3xHA reporter gene assessed as protein-induced transcriptional activity at 10 uM after 24 hrs by luciferase reporter gene assay relative to control; how it was run: as §3
COS-1 [8] = experiment: Cytotoxicity against Chlorocebus aethiops COS1 cells assessed as reduction in cell viability at 10 uM after 24 hrs by MTT assay relative to control; settings: cos-1, 24 h
How it was run: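 COS-1 cells plated 10 000/well, exposed next day for 24 h (range 1–30 μM). Incubated with 0.5 mg/mL MTT for 2 h at 37 °C, formazan dissolved in DMSO, A550 minus A650 background. Means of 2–3 independent experiments with triplicate wells, % of vehicle-treated cells; toxic if viability fell >10% at 10 μM.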

[9] = target: Homeobox protein Nkx-2.5 (Mus musculus) (UniProt P42582); experiment: Inhibition of mouse NKX2-5 expressed in Chlorocebus aethiops COS1 cells harboring 3xHA reporter gene assessed as protein-induced transcriptional activity at 10 uM after 24 hrs by luciferase reporter gene assay relative to control; set-up: scale not given: the % may be the effect or the level left; how it was run: as §3
[10] = target: Transcription factor GATA-4 (Mus musculus) (UniProt Q08369); experiment: Inhibition of mouse GATA4 expressed in Chlorocebus aethiops COS1 cells harboring NP-112 reporter gene assessed as BNP promoter-driven transcriptional activity at 10 uM after 24 hrs by luciferase reporter gene assay relative to control; set-up: scale not given: the % may be the effect or the level left; how it was run: as §2
[11] = target: T1, GATA4/NKX2-5 (Mus musculus); experiment: Inhibition of mouse GATA4/mouse NKX2-5 protein-protein interaction expressed in Chlorocebus aethiops COS1 cells harboring 3xHA reporter gene assessed as transcriptional synergy at 10 uM after 24 hrs by luciferase reporter gene assay relative to control; set-up: scale not given: the % may be the effect or the level left; how it was run: as §1
COS-1 [12] = experiment: Cytotoxicity against Chlorocebus aethiops COS1 cells assessed as reduction in cell viability at 10 uM after 24 hrs by CellTiter-Glo Luminescent Cell Viability assay relative to control; settings: cos-1, 24 h
How it was run: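 Intracellular ATP read-out (CellTiter-Glo) in COS-1 cells plated and treated as for MTT, 24 h exposure, doxorubicin as positive control. Plates equilibrated 30 min at room temperature, washed with PBS, reagent added, mixed 2 min, 15 min at room temperature, then luminescence. Mean + SEM of three independent experiments, % of vehicle-treated cells.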

Row | SMILES | Activity [3] | Activity [4] | Activity [5] | Activity (COS-1 [6]) | other results
1 | CCC(C)NC(=O)c1cc(-c2ccco2)on1 (centres undefined) | – | – | – | – | Activity [1]: 140%
2 | CCN(CC)c1ccc(NC(=O)c2cnoc2C2CC2)cc1 | – | – | – | – | Activity [1]: 140%
3 | CC(C)c1ccc(NC(=O)c2noc3c2CCc2sccc2-3)cc1 | – | – | – | – | Activity [2]: 120%; Activity [1]: 130%
4 | CCN(CC)c1ccc(NC(=O)c2c(-c3ccsc3)noc2C)cc1 | 84% | 66% | 71% | < 8% | –
5 | CCc1noc(C)c1C(=O)Nc1ccc(N(CC)CC)cc1 | – | 100% | – | – | Activity [7]: 160%; Activity [2]: 140%
6 | CCN(CC)c1ccc(NC(=O)c2cnoc2-c2ccccc2)cc1 | 50% | 47% | 62% | < 8% | –
7 | CCN(CC)c1ccc(NC(=O)c2csc(C)c2-c2ccccc2)cc1 | 39% | 33% | 58% | < 8% | Activity (COS-1 [8]): Non-Toxic
8 | CCN(CC)c1ccc(NC(=O)c2cc(C)oc2-c2ccccc2)cc1 | 37% | 35% | 49% | < 8% | Activity (COS-1 [8]): > 10%
9 | CCN(CC)c1ccc(NC(=O)c2c(-c3ccccc3)nnn2CCc2ccccc2)cc1 | – | – | – | < 8% | Activity [9]: 34%; Activity [10]: 38%
10 | Cc1onc(-c2ccccc2)c1COc1ccc(C(=O)O)cc1 | – | – | – | – | Activity [1]: 120%
11 | Cc1onc(-c2ccccc2)c1C(=O)Nc1ccc(C(=O)OCCCCC#N)cc1 | – | 90% | 100% | – | Activity [7]: 150%
12 | CCN(CC)c1ccc(NC(=O)c2cnsc2)cc1 | – | – | 48% | < 8% | Activity [9]: 16%; Activity [11]: 27%; Activity (COS-1 [12]): Non-Toxic
13 | Cc1onc(-c2ccccc2)c1C(=O)Nc1ccc2oc(-c3ccccc3)cc(=O)c2c1 | 53% | 31% | 66% | < 8% | –
14 | CCN(CC)c1ccc(NC(=O)c2cnc3ncccn23)cc1 | – | – | – | < 8% | Activity [7]: 120%; Activity [2]: 130%; Activity [1]: 140%
15 | CC(=O)COC(=O)c1ccc(OCc2c(-c3ccccc3)noc2C)cc1 | 41% | 37% | – | < 8% | Activity (COS-1 [8]): > 10%; Activity [10]: 44%
16 | CCN(CC)c1ccc(NC(=O)c2c(-c3ccc(F)cc3)noc2C)cc1 | 47% | 44% | 79% | < 8% | –
17 | CCN(c1ccc(NC(=O)c2c(-c3ccccc3)noc2C)cc1)C(C)C | – | 41% | 75% | < 8% | Activity [9]: 34%
18 | CCN(CC)c1ccc(CN(C(=O)C(F)(F)F)c2c(-c3ccccc3)noc2C)cc1 | 71% | 52% | 72% | < 8% | –
19 | C#CC[N+](CC)(CC)c1ccc(NC(=O)c2c(-c3ccccc3)noc2C)cc1 | – | – | – | – | Activity [7]: 120%
20 | CCN(CC)c1ccc(NC(=O)c2c(-c3ccncc3)noc2C)cc1 | 61% | 61% | 79% | < 8% | –
21 | CCN(CC)c1ccc(NC(=O)c2cn(C)nc2-c2cc(C)on2)cc1 | 93% | 99% | – | – | Activity [2]: 130%
22 | Cc1onc(-c2ccccc2)c1C(=O)Nc1ccc(C(=O)OCCC#N)cc1 | – | – | – | – | Activity [7]: 130%
23 | CCN(CC)c1ccc(NC(=O)c2cc(C)oc2-c2cc(C)on2)cc1 | 110% | 100% | – | – | Activity [2]: 140%
24 | CCN(CC)c1ccc(NC(=O)c2c(-c3ccccc3)noc2C)cc1 | 49% | 50% | 62% | < 8% | Activity (COS-1 [12]): > 10%

Row | SMILES | Activity [3] | Activity [4] | Activity [5] | Activity (COS-1 [6]) | other results
25 | CC(=O)N(Cc1ccc(N(C)C)cc1)c1c(-c2ccccc2)noc1C | – | – | – | < 8% | Activity [11]: 28%; Activity (COS-1 [8]): > 10%; Activity [10]: 47%
26 | C=CCN(Cc1ccc(N(CC)CC)cc1)c1c(-c2ccccc2)noc1C | 73% | 53% | 80% | < 8% | –
27 | CC(=O)c1ccc(NC(=O)c2cc(-c3ccco3)on2)cc1 | – | – | – | – | Activity [1]: 130%
28 | Cc1onc(-c2ccccc2)c1NC(=O)c1ccc(N2CCN(C)CC2)cc1 | – | – | – | – | Activity [1]: 120%
29 | CCN(CC)c1ccc(CNc2c(-c3ccccc3)noc2C)cc1 | 89% | 91% | 77% | < 8% | –
30 | CCN(c1ccc(NC(=O)c2c(C)noc2-c2snnc2C)cc1)C(C)C | – | – | – | – | Activity [11]: 19%
31 | CCN(CC)c1ccc(NC(=O)c2cn(C)cc2-c2cc(C)on2)cc1 | – | 110% | 110% | – | Activity [7]: 110%
32 | CCN(CC)c1ccc(NC(=O)c2c(C)noc2-c2ccccc2)cc1 | – | – | – | < 8% | Activity [9]: 29%; Activity [11]: 29%; Activity (COS-1 [8]): > 10%
33 | Cc1onc(-c2ccccc2)c1C(=O)N(C)c1ccc(C(=O)O)cc1 | – | – | – | – | Activity [1]: 130%
34 | CCN(c1ccc(NC(=O)c2c(C)noc2-c2ccccc2)cc1)C(C)C | – | – | – | < 8% | Activity [9]: 31%; Activity [11]: 25%; Activity (COS-1 [8]): > 10%; Activity [10]: 41%
35 | CCN(c1ccc(NC(=O)c2c(C)noc2-c2cc(C)on2)cc1)C(C)C | – | – | – | – | Activity [2]: 120%
36 | CCN(CC)c1ccc(NC(=O)c2csc([N+](=O)[O-])c2)cc1 | – | 25% | – | < 8% | Activity [9]: 26%; Activity [11]: 25%; Activity [10]: 23%
37 | Cc1onc(-c2ccccc2)c1C(=O)Nc1ccc(C(=O)OCCCC#N)cc1 | 97% | 98% | – | – | Activity [2]: 110%
38 | CCN(CC)c1ccc(-n2c(=O)c3c(C)onc3c3ccccc32)cc1 | – | – | – | – | Activity [7]: 110%
39 | CCN(CC)c1ccc(NC(=O)c2c(C)noc2-c2cc(C)on2)cc1 | 84% | 78% | 100% | < 8% | –
40 | COc1ccc(-c2cc(NC(=O)c3ccc(C(C)(C)C)cc3)n[nH]2)cc1 | – | – | – | < 8% | Activity (COS-1 [12]): Non-Toxic; Activity [10]: 40%
41 | CCN(CC)c1ccc(NC(=O)c2c(-c3cccc([N+](=O)[O-])c3)noc2C)cc1 | – | 65% | – | < 8% | Activity (COS-1 [8]): Non-Toxic
42 | CCN(CC)c1ccc(NC(=O)c2csc3nnsc23)cc1 | – | – | – | – | Activity [1]: 130%
43 | CN(C)c1ccc(/N=C/c2c[nH]nc2-c2ccc(F)cc2)cc1 | – | – | – | – | Activity [7]: 140%; Activity [2]: 120%
44 | CCN(CC)c1ccc(NC(=O)c2cnc(SC)n2-c2ccc(F)cc2)cc1 | 65% | 52% | – | < 8% | Activity [10]: 45%
45 | CCC(OC)c1ccc(OCc2c(-c3ccccc3)noc2C)cc1 (racemic) | 67% | 43% | 78% | < 8% | –
46 | Cc1onc(-c2ccccc2)c1C(=O)Nc1ccc(C#C[Si](C)(C)C)cc1 | 75% | 69% | 93% | < 8% | –
47 | Cc1cc(-c2onc(C)c2C(=O)Nc2ccc3oc(-c4ccccc4)cc(=O)c3c2)no1 | – | – | – | – | Activity [7]: 110%; Activity [2]: 120%
